Active and inactive are the calls of the source. The rule behind the calls is not given here.
Key:
[1] = Permeability of the compound at pH 7.4 after 4 hrs by PAMPA; type: ADME; conditions: read-out: permeability
Procedure, shortened: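 Passive membrane permeability was measured by PAMPA at pH 7.4. The effective permeability coefficient Pe is reported in 10^-6 cm/sec.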

[2] = Octanol-phosphate buffer partition coefficient, log D of the compound at pH 7.4 after 12 hrs by shake flask method; type: physicochemical
[3] = Antiinflammatory activity in Balb/c mouse splenocytes assessed as LPS-induced TNF-alpha production after 18 to 24 hrs by AlphaLISA; type: functional, cell-based; conditions: Splenocyte
[4] = target: T1, 3',5'-cyclic-AMP phosphodiesterase 4B (Homo sapiens, UniProt Q07343); assay: Inhibition of human recombinant PDE4B (152 to 564 amino acids) using cAMP as substrate after 30 mins by plate reader analysis
Mus musculus = assay: Antiinflammatory activity in ip dosed BALB/c mouse assessed as inhibition of LPS-induced pulmonary neutrophilia administered 30 mins prior to LPS challenge measured after 4 to 5 hrs; type: functional; conditions: for ED50: read-out: ID50 (the source's name)
[5] = target: T1, 3',5'-cyclic-AMP phosphodiesterase 4B; assay: Inhibition of human recombinant PDE4B (152 to 564) using cAMP as substrate at 10 uM after 30 mins by plate reader analysis

T1 sequence (Q07343 whole entry, the tested form may be a part): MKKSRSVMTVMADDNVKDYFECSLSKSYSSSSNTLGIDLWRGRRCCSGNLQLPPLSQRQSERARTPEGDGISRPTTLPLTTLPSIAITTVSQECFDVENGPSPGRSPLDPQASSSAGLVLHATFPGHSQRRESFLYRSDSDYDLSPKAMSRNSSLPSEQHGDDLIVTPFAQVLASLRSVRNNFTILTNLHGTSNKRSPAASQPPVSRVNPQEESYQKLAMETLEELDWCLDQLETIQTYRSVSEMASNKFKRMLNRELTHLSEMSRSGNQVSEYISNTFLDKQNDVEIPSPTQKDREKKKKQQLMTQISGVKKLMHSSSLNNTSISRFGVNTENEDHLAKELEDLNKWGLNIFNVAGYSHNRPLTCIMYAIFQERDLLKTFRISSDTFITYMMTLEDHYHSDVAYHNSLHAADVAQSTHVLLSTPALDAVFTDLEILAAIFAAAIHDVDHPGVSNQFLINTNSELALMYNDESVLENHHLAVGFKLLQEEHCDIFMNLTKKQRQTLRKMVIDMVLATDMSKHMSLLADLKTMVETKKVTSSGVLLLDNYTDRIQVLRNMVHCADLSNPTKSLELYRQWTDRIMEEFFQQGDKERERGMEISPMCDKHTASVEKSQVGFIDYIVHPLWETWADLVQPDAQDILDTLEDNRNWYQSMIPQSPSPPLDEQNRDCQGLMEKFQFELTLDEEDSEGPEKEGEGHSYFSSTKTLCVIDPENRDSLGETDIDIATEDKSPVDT

Row | SMILES | IC50 [3] [nM] | IC50 [4] [nM] | further results
1 | O=C(O)Cc1ccc(Nc2nc(-c3ccccc3)nc3c2CCS(=O)(=O)C3)cc1 | > 10000 | 28 | Papp at 4 h [1]: < 2 ×10⁻⁶ cm/s; logD at 12 h [2]: -0.45
2 | O=C(O)CC1CCN(c2nc(-c3ccccc3)nc3c2CS(=O)(=O)C3)CC1 |  | 190 | 
3 | O=C(Nc1c(Cl)cncc1Cl)c1ccc(OC(F)F)c(OCC2CC2)c1 [ROFLUMILAST] | 1.2 |  | 
4 | O=C(O)CCc1ccc(Nc2nc(-c3ccccc3)nc3c2CS(=O)(=O)C3)cc1 |  | 800 | 
5 | O=C(O)Cc1ccc(Nc2nc(-c3ccccc3)nc3c2SCCC3)cc1 | 90 | 29 | Papp at 4 h [1]: 15.5 ×10⁻⁶ cm/s; logD at 12 h [2]: 1.4
6 | O=C(O)Cc1ccc(Nc2nc(-c3ccccc3)nc3c2CCCCC3)cc1 |  |  | inhibition [5]: 35%
7 | O=C(O)CC1CCN(c2nc(-c3ccccc3)nc3c2CSC3)CC1 |  | 150 | 
8 | O=C(O)Cc1cccc(Nc2nc(-c3ccccc3)nc3c2CS(=O)(=O)C3)c1 |  | 2500 | 
9 | O=C(O)Cc1ccc(Nc2nc(-c3ccccc3)nc3c2CCC3)cc1 |  | 610 | 
10 | O=C(O)Cc1ccc(Nc2nc(-c3ccccc3)nc3sccc23)cc1 |  | 230 | 
11 | O=C(O)Cc1ccc(Nc2nc(-c3ccccc3)nc3c2COC3)cc1 |  | 2200 | 
12 | O=C(O)Cc1ccc(Nc2nc(-c3ccccc3)nc3c2CCCC3)cc1 |  | 430 | 
13 | O=C(O)CN1CCC(Nc2nc(-c3ccccc3)nc3c2CS(=O)(=O)C3)CC1 |  | 3000 | 
14 | O=C(O)Cc1ccc(Nc2nc(-c3ccccc3)nc3c2CS(=O)(=O)CC3)cc1 |  | 7900 | 
15 | O=C(O)Cc1ccc(Nc2nc(-c3ccccc3)nc3c2CS(=O)(=O)C3)cc1 | 970 | 140 | Papp at 4 h [1]: < 2 ×10⁻⁶ cm/s; logD at 12 h [2]: 0.016
16 | O=C(O)Cc1ccc(Nc2nc(-c3ccccc3)nc3ncccc23)cc1 |  |  | inhibition [5]: 14%
17 | O=C(O)Cc1ccc(Nc2nc(-c3ccccc3)nc3c2CSC3)cc1 | 220 | 29 | Papp at 4 h [1]: 13.3 ×10⁻⁶ cm/s; logD at 12 h [2]: 1.3
18 | O=C(O)Cc1ccc(Nc2nc(-c3ccccc3)nc3ccccc23)cc1 |  | 480 | 
19 | O=C(O)CN1CCN(c2nc(-c3ccccc3)nc3c2CS(=O)(=O)C3)CC1 |  | 5000 | 

Continued, in another order:

Row | IC50 [3] [nM] | IC50 [4] [nM] | SMILES | further results
20 | 4.7 | 6.6 | CC(C)CNC(=O)Cc1ccc(Nc2nc(-c3ccccc3)nc3c2S(=O)(=O)CCC3)cc1 | 
21 | > 10000 | 280 | O=C(O)Cc1ccc(Nc2nc(-c3ccccc3)nc3c2S(=O)(=O)CC3)cc1 | 
22 | 9.8 | 7.5 | CCCNC(=O)Cc1ccc(Nc2nc(-c3ccccc3)nc3c2S(=O)(=O)CCC3)cc1 | ED50 (Mus musculus): 18 mg/kg
23 | 8.5 | 11 | CC(C)(C)NC(=O)Cc1ccc(Nc2nc(-c3ccccc3)nc3c2S(=O)(=O)CCC3)cc1 | 
24 | 18 | 43 | O=C(Cc1ccc(Nc2nc(-c3ccccc3)nc3c2S(=O)(=O)CCC3)cc1)Nc1ccccc1 | 
25 | 13 | 22 | CCCCNC(=O)Cc1ccc(Nc2nc(-c3ccccc3)nc3c2S(=O)(=O)CCC3)cc1 | ED50 (Mus musculus): 23 mg/kg
26 | 17 | 33 | CN(C)C(=O)Cc1ccc(Nc2nc(-c3ccccc3)nc3c2S(=O)(=O)CCC3)cc1 | 
27 | 390 | 25 | O=C(O)Cc1ccc(Nc2nc(-c3ccccc3)nc3c2S(=O)(=O)CCC3)cc1 | Papp at 4 h [1]: 5.8 ×10⁻⁶ cm/s; logD at 12 h [2]: 0.43
28 | 35 | 27 | CNC(=O)Cc1ccc(Nc2nc(-c3ccccc3)nc3c2S(=O)(=O)CCC3)cc1 | 
29 | 0.8 | 4.7 | CC(C)(C)CNC(=O)Cc1ccc(Nc2nc(-c3ccccc3)nc3c2S(=O)(=O)CCC3)cc1 | Activity (Mus musculus): inactive
30 | 8.5 | 16 | NC(=O)Cc1ccc(Nc2nc(-c3ccccc3)nc3c2S(=O)(=O)CCC3)cc1 | Papp at 4 h [1]: > 50 ×10⁻⁶ cm/s; logD at 12 h [2]: 2.9

Reference: ChEMBL document CHEMBL2385052, “Identification of the fused bicyclic 4-amino-2-phenylpyrimidine derivatives as novel and potent PDE4 inhibitors” (Bioorg Med Chem Lett, 2013)
